Reference: PubChem BioAssay
The source made the active and inactive calls.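 The calls were made as follows, unless noted: active = GFP response above 150% of the DMSO level; inconclusive = fewer than 70 events counted for a yeast strain; inactive = the rest.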

Assays:
[1] = hit retest on RPL19A-GFP reporter strain – cell-based, S. cerevisiae, flow cytometry, cherry picks, mother/daughter gates, confirmation (AID 2270;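 active = GFP response below 50% of the DMSO control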); conditions: 3 h, at 10 µM, stronger effect = lower value, 100 = same GFP as DMSO wells
[2] = yeast TOR pathway reporter LAP4-GFP change – cell-based, cherry picks, flow cytometry, mother/daughter gates, confirmation (AID 2271;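 active = GFP response above 150% of the DMSO control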;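 also: ratio of sample to DMSO plate mean so 100% equals DMSO level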); conditions: S. cerevisiae LAP4-GFP strain, 3 h, at 10 µM, stronger effect = higher value, 100 means same as DMSO control
Procedure, shortened: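 System: GFP-fusion yeast strain | Input: Yeast cells seeded at OD600 of 0.2 | Technique: HT flow cytometry, GFP fluorescence channel | Read-out: % GFP response vs DMSO | Dosing: Single test-compound dose, 10 µM final | Controls: Positive rapamycin (400 ng/mL), negative DMSO | Times: 3 h treatment at 30 °C with rotation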

[3] = TOR pathway reporter MEP2-GFP, retest of hits – S. cerevisiae, flow cytometry GFP, cherry picks, confirmation (AID 2272;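 active = GFP response above 150% of the DMSO control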;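 also: ratio of well signal to plate DMSO mean so 100% equals DMSO level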); conditions: S. cerevisiae MEP2-GFP strain, 3 h, at 10 µM, stronger effect = higher value
[4] = yeast AGP1-GFP fluorescence change, single-dose – cell-based, flow cytometry, S. cerevisiae, cherry picks, confirmation (AID 2273);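 also: median GFP channel fluorescence over the whole cell population gate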; conditions: S. cerevisiae AGP1-GFP strain, 3 h, at 10 µM
[5] = TOR pathway CIT2 reporter hit retest – S. cerevisiae, GFP fusion, cherry picks, mother/daughter gates, confirmation (AID 2274); conditions: S. cerevisiae CIT2-GFP strain, flow cytometry, 3 h, at 10 µM, stronger effect = higher value
[6] = measured here: daughter cell gate
[7] = measured here: mother cell gate
[8] = measured here: daughter cell gate response
[9] = measured here: mother cell gate response

SMILES | GFP response vs DMSO [1] | GFP response vs DMSO [1, 6] | GFP response vs DMSO [1, 7] | GFP response relative to DMSO [2] | GFP response relative to DMSO [2, 8] | GFP response relative to DMSO [2, 9] | GFP response vs DMSO [3] | GFP response, % of DMSO [4] | GFP response, % of DMSO [5] | GFP response, % of DMSO [5, 6] | GFP response, % of DMSO [5, 7]
CCN1/C(=C/c2ccc3cc(C)ccc3[n+]2CC)Sc2ccc3sccc3c21 | 96.7% (inactive) | 74.3% | 92.3% | 316% (active) | 155% | 287% | 244% (active) | 118% (inactive) | 132% (inactive) | 110% | 133%
COc1cc(C(O)P(=O)(OCC(C)C)OCC(C)C)cc(OC)c1OC (stereo not drawn) | 99.5% (inactive) | 99.8% | 99.7% | 100% (inactive) | 102% | 98.5% | 104% (inactive) | 100% (inactive) | 101% (inactive) | 100% | 99.1%
O=C(COC(=O)c1n[nH]c2ccccc12)c1cc(F)ccc1F | 99.5% (inactive) | 99% | 101% | 97.4% (inactive) | 98.7% | 98.3% | 97.8% (inactive) | 97.6% (inactive) | 97.8% (inactive) | 96.5% | 99.8%
CCN(CC)CCN(C(=O)c1ccc2c(c1)CCCC2)c1nc2cc(OC)c(OC)cc2s1 | 94.1% (inactive) | 96% | 94.1% | 98.8% (inactive) | 99.3% | 95.6% | 97.5% (inactive) | 101% (inactive) | 99.3% (inactive) | 102% | 98%
C/C(=N\NC(=O)c1c(Br)c(C)nn1C)c1cccc(NC(=O)C2CCC2)c1 | 100% (inactive) | 101% | 102% | 101% (inactive) | 97.9% | 101% | 102% (inactive) | 106% (inactive) | 99.3% (inactive) | 98.3% | 99.1%
O=S(=O)(CCN(CCS(=O)(=O)C(F)(F)F)CC1CCCO1)C(F)(F)F (stereo not drawn) | 92.9% (inactive) | 96.2% | 86.3% | 219% (active) | 179% | 210% | 118% (inactive) | 94.5% (inactive) | 111% (inactive) | 115% | 96.8%
CCCc1cc(N2CCN(c3ccccn3)CC2)n2nc(C)c(-c3ccccc3)c2n1 | 104% (inactive) | 101% | 104% | 142% (inactive) | 147% | 140% | 160% (inactive) | 109% (inactive) | 153% (active) | 154% | 148%
O=C(O)Cc1sc(Nc2ccccc2)nc1-c1cccs1 | 97.8% (inactive) | 98% | 97.9% | 149% (inactive) | 144% | 156% | 110% (inactive) | 99.7% (inactive) | 104% (inactive) | 104% | 103%
N#Cc1ccccc1Cn1cc(/C=C/[N+](=O)[O-])c2ccccc21 | 96.3% (inactive) | 98.3% | 95.1% | 132% (inactive) | 129% | 134% | 98.8% (inactive) | 104% (inactive) | 97.2% (inactive) | 100% | 91.8%
Cc1ccc(/C=C/C(=O)N2CC(C)CC(C)C2)o1 (stereo not drawn) | 103% (inactive) | 105% | 101% | 111% (inactive) | 107% | 113% | 116% (inactive) | 105% (inactive) | 106% (inactive) | 103% | 105%
CCCCCCc1cc2cc(-c3nnc(-c4ccccc4OC)o3)c(=O)oc2cc1O | 98.7% (inactive) | 99.3% | 98.4% | 111% (inactive) | 105% | 111% | 106% (inactive) | 99.1% (inactive) | 100% (inactive) | 101% | 98.2%
Cc1ccccc1N1C(=O)c2sc3nc4c(c(=O)n3c2C1=O)CCC4 | 96.2% (inactive) | 94.9% | 96.3% | 107% (inactive) | 107% | 110% | 99% (inactive) | 102% (inactive) | 90.1% (inactive) | 90.2% | 88.2%
Cc1nn(Cc2ccc(Cl)cc2)c(=O)n1N(C)c1ncc(C(F)(F)F)cc1Cl | 96% (inactive) | 98.1% | 97.2% | 96.7% (inactive) | 97.6% | 95.1% | 96.2% (inactive) | 95.4% (inactive) | 99.7% (inactive) | 101% | 98.5%
Cc1ccc(NC(=S)N(CCCN2CCOCC2)Cc2cccs2)c(C)c1 | 97.6% (inactive) | 97.8% | 97.9% | 102% (inactive) | 104% | 101% | 99.5% (inactive) | 96% (inactive) | 99.3% (inactive) | 100% | 98%
Cc1ccccc1OCC(=O)NNC(=S)NC(=O)c1ccco1 | 122% (inactive) | 111% | 118% | 147% (inactive) | 135% | 137% | 129% (inactive) | 110% (inactive) | 125% (inactive) | 122% | 112%
CCCc1nnc(NC(=O)c2nc(S(=O)(=O)Cc3ccc(C)cc3)ncc2Cl)s1 | 98.9% (inactive) | 97.6% | 94% | 106% (inactive) | 102% | 104% | 103% (inactive) | 103% (inactive) | 112% (inactive) | 106% | 108%
O=S(=O)(c1ccc(Oc2ccccc2)cc1)N1CCOCC1 | 98.2% (inactive) | 98.4% | 98.2% | 96.2% (inactive) | 95.6% | 97.2% | 100% (inactive) | 94.1% (inactive) | 93.9% (inactive) | 94.8% | 94.4%

SMILES | GFP response vs DMSO [1] | GFP response vs DMSO [1, 6] | GFP response vs DMSO [1, 7] | GFP response relative to DMSO [2] | GFP response relative to DMSO [2, 8] | GFP response relative to DMSO [2, 9] | GFP response vs DMSO [3] | GFP response, % of DMSO [4] | GFP response, % of DMSO [5] | GFP response, % of DMSO [5, 6] | GFP response, % of DMSO [5, 7]
CC(Oc1cccc(Cl)c1)C(=O)Nc1nc(-c2ccccn2)cs1 (stereo not drawn) | 105% (inactive) | 97% | 103% | 161% (active) | 140% | 167% | 104% (inactive) | 90.8% (inactive) | 86.1% (inactive) | 93.2% | 81.6%
CCN(Cc1ccccc1)S(=O)(=O)c1ccc(C(=O)Nc2nnc(C3CC3)o2)cc1 | 98% (inactive) | 97% | 98.6% | 106% (inactive) | 105% | 104% | 99.5% (inactive) | 96.9% (inactive) | 99.3% (inactive) | 100% | 96.8%
CCOC(=O)c1cnn(-c2cc(C)nc3c(-c4ccccc4)c(C)nn23)c1N | 96.6% (inactive) | 97.4% | 96.6% | 95.4% (inactive) | 96% | 94% | 105% (inactive) | 94.3% (inactive) | 98.3% (inactive) | 99.1% | 97.3%
CCOc1ccc(C(C)=O)cc1N1C(=O)C2C3C=CC(O3)C2C1=O (stereo not drawn) | 100% (inactive) | 105% | 95.6% | 136% (inactive) | 132% | 136% | 103% (inactive) | 97.9% (inactive) | 110% (inactive) | 110% | 104%
O=C(NCc1ccncc1)C12CC3CC(CC(Cl)(C3)C1)C2 | 96.2% (inactive) | 98.1% | 96.8% | 97% (inactive) | 95.9% | 96.2% | 99% (inactive) | 99.8% (inactive) | 105% (inactive) | 105% | 103%
O=C(Nc1ccccc1)c1ccccc1O | 96.7% (inactive) | 97.3% | 95.6% | 114% (inactive) | 107% | 114% | 99.3% (inactive) | 97.3% (inactive) | 93.1% (inactive) | 95.8% | 92.6%
Cc1cccc(OCCCSc2nc3ccc(C)cc3[nH]2)c1 | 92% (inactive) | 89.2% | 92.2% | 124% (inactive) | 115% | 127% | 94.7% (inactive) | 91.6% (inactive) | 79.9% (inactive) | 77.5% | 82.1%
O=C(Nc1nnc(-c2ccccc2Cl)o1)c1ccc(S(=O)(=O)N2CCCCCC2)cc1 | 100% (inactive) | 98.6% | 99.8% | 97% (inactive) | 97.5% | 96.2% | 101% (inactive) | 95.1% (inactive) | 97.3% (inactive) | 93.8% | 98.1%
COC(=O)c1ccc(/C=C/C(=O)c2cccc(OC)c2)cc1 | 104% (inactive) | 102% | 103% | 117% (inactive) | 112% | 116% | 105% (inactive) | 101% (inactive) | 103% (inactive) | 101% | 102%
CCN(CC)CCNC(=O)Cn1c(-c2ccccn2)nc2ccccc21 | 99.5% (inactive) | 98.1% | 99.6% | 96.2% (inactive) | 98.7% | 98.3% | 100% (inactive) | 94.3% (inactive) | 97.8% (inactive) | 96.5% | 97.7%
O=C(/C=C/c1cc(Br)ccc1O)c1ccco1 | 99.9% (inactive) | 101% | 99% | 151% (active) | 135% | 153% | 122% (inactive) | 100% (inactive) | 95% (inactive) | 98.3% | 91%
Nc1cccnc1S(=O)(=O)c1cccc(C(F)(F)F)c1 | 97.6% (inactive) | 97.1% | 97.2% | 96.7% (inactive) | 97.6% | 94% | 102% (inactive) | 98.9% (inactive) | 96.9% (inactive) | 99.1% | 93.8%
COC(=O)/C(=C/c1c[nH]c2ccccc12)[N+](=O)[O-] | 99.6% (inactive) | 95.1% | 95.1% | 162% (active) | 149% | 164% | 111% (inactive) | 86.9% (inactive) | 89.8% (inactive) | 89.9% | 80.7%
Cc1cc(N=Nc2ccccc2C(=O)O)c(C)c(C)c1O | 99.8% (inactive) | 99.4% | 99.3% | 108% (inactive) | 109% | 108% | 114% (inactive) | 98.4% (inactive) | 126% (inactive) | 129% | 125%
COCCCN(C(=O)c1ccco1)c1nc(-c2cc(OC)ccc2OC)cs1 | 95.8% (inactive) | 96.4% | 94% | 98.9% (inactive) | 96% | 100% | 112% (inactive) | 98.4% (inactive) | 100% (inactive) | 103% | 99.3%
COc1ccc(OCC(O)CNC(=O)/C=C/c2cccc([N+](=O)[O-])c2)cc1 (stereo not drawn) | 100% (inactive) | 100% | 100% | 104% (inactive) | 102% | 104% | 101% (inactive) | 107% (inactive) | 103% (inactive) | 103% | 104%
